Screening data deposited in PubChem by several laboratories.
PostGolgi yeast – growth inhibition of a yeast mutant, post-Golgi transport screen; inhibition, % at 10 µM; actives 0.9% (n = 98,000); post-Golgi transport phenotypic cell assay;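 also: yeast cells grown in 1536-well plates; yeast grown about 18 h at 30C before absorbance read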
Ecoli WT expand – E. coli BW25113 growth inhibition, expanded screen. OD600 absorbance. growth inhibition, % at 100 µM. actives 0.15% (n = 98,000). AID 710;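 active = growth inhibition above about 50% at one test dose, limit read from the data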;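 also: growth measured after 20 h incubation at 37 °C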
HePTP inhibitor – blocks human HePTP tyrosine phosphatase; P35236; recombinant HePTP phosphatase activity, OD absorbance; inhibition, % at 20 µM; actives 0.64% (n = 110,000); AID 521; in the data active = inhibition above about 50%;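 also: plate controls were vehicle for no effect and reference inhibitor for full effect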
Target sequence (P35236 whole entry, looked up): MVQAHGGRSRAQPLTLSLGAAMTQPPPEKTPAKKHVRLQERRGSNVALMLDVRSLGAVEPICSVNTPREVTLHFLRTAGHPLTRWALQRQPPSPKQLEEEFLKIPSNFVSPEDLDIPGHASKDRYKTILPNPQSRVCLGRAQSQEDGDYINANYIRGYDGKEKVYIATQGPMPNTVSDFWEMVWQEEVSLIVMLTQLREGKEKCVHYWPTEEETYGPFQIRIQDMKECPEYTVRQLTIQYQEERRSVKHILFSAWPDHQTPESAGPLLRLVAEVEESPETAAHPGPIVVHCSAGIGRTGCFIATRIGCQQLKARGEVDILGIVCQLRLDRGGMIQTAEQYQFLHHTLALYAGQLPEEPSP
PLAP activator – activators of human placental alkaline phosphatase | P05187 | purified PLAP enzyme, luminescent substrate read-out; active compounds read high | activation fold at 20 µM | actives 1.2% (n = 96,000) | AID 696; in the data active = activation fold above about 2
Ecoli tolC – blocks growth of E. coli BW25113 tolC mutant. growth inhibition, % at 10 µM (by protocol). actives 2.2% (n = 65,000). OD615;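 active = growth inhibition at or above a cutoff equal to the mean over every tested compound plus 3 SD, cut at about 60% in these data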;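 also: growth measured after 20 h incubation at 37 °C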
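Test system: tolC-deleted E. coli BW25113 | Medium: LB with kanamycin 50 µg/mL | Compound dosing: Single concentration, 10 µM final per compound | Schedule: 37 °C, 20 h exposure | Measured by: OD at 615 nm | Evaluation: Percent growth inhibition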
PostGolgi ctrl – growth of the yeast control strain, post-Golgi counter-screen; inhibition, % at 10 µM; actives 5% (n = 98,000); efflux-deficient yeast background strain, growth absorbance A615, 16 h; AID 738
Active calls of the source: *; x = not tested or not shown. Most compounds without a hit are left out; they make up all but 5.5% or so of the library. Rule as the data show it, unless noted: active = inhibition above about 30%; inactive = the rest.

SMILES	PostGolgi yeast	Ecoli WT expand	HePTP inhibitor	PLAP activator	Ecoli tolC	PostGolgi ctrl
Oc1ccc(N2CCN(C(c3cccs3)c3nnnn3CCc3ccccc3)CC2)cc1 (stereo not given)	8	-4	0	1.5	20	35*
COc1ccccc1-c1cc(C(F)(F)F)nc(S(C)(=O)=O)n1	46*	-7	x	0.9	x	86*
COc1cc(OC)c(NC2c3ccccc3C(=O)N2c2cc(C)ccn2)cc1Cl (stereo not given)	5	-8	-27	x	22	33*
CCOC(=O)COc1ccc2oc(C)c(C(=O)OC)c2c1	x	x	16	x	x	x
Cc1ccc2nc(NC(=O)CN(C)S(=O)(=O)c3ccc(Br)s3)sc2c1	21	-10	5	1	81*	35*
Cc1cc2c(cc1C)NC(c1cccc(C(F)(F)F)c1)C1=C(CC(C)(C)CC1=O)N2 (stereo not given)	x	x	-2	x	x	x
O=S(=O)(c1ccc(F)cc1)N1CCC(N2CCCCCC2)CC1	4	5	x	1	x	12
Cc1ccc(NC(=O)CN2C(=O)S/C(=C\c3cccn3C)C2=O)cc1	-5	-4	x	0.8	x	-2
Cc1ccc(OCc2nc(C#N)c(N3CCN(Cc4ccccc4)CC3)o2)cc1	-6	-17	-8	1.2	64*	27
CC1=C(C(=O)Nc2ccc(Cl)cc2)C(c2cccc3ccccc23)NC(=O)N1 (stereo not given)	x	x	9	x	x	x
CCOC(=O)c1sc(NC(=O)c2ccccc2OC)nc1C	-2	-5	x	1.2	x	42*
CC(C)n1c(=O)c2c(O)cc(=O)oc2c2ccccc21	-5	8	x	1.1	x	5
O=C(C#Cc1ccccc1)c1cccc([N+](=O)[O-])c1	3	-1	x	1	x	48*
O=C1NC(=Nc2cccc(Cl)c2)SC1Cc1cccc(Cl)c1Cl (stereo not given)	-7	-5	x	1.1	x	48*
O=[N+]([O-])c1nn(-c2ccc3c(c2)OCCO3)n(O)c1=NCCCO	0	35	x	0.8	x	15
Cc1ccc(N(C)C(=O)N2CCN(S(=O)(=O)c3ccc(C)c(C)c3)CC2)cc1	8	-14	x	1.6	x	35*
COc1ccc(C2CC(c3ccccc3)n3nc(NC(=O)c4cccs4)nc3N2)cc1 (stereo not given)	-1	-2	6	1.9	65*	-1
CN(Cc1ccccc1)C1CC(=O)N(c2cc(Cl)cc(Cl)c2)C1=O (stereo not given)	x	x	7	x	x	x
CCOC(=O)C(=CNc1cc(C)nn1-c1ccc(Cl)cc1)C(=O)OCC	2	-10	x	1.8	x	40*
NC(=O)CSc1nc(O)cc(=O)n1-c1ccccc1	-5	4	2	1	-10	17
CCOC(=O)c1c(C)sc2c1N(C(=O)CCl)c1cc(Cl)ccc1S2	9	-9	x	1	x	78*
c1coc(Cn2nnnc2CN2CCN(C3CCCCC3)CC2)c1	-1	1	8	1.4	-22	4
CCCNS(=O)(=O)c1cc(Br)cc2c1N(C(=O)CC)CC2	11	2	12	0.8	-17	34*
COc1ccccc1CNC(=O)c1c(N)n(CCCN2CCOCC2)c2nc3ccccc3nc12	12	9	x	1.6	x	20
CCOc1cc(S(=O)(=O)n2cc(-c3ccc(F)cc3)c(N)n2)cc(OCC)c1OCC	4	-7	-1	0.8	63*	8
SMILES	PostGolgi yeast	Ecoli WT expand	HePTP inhibitor	PLAP activator	Ecoli tolC	PostGolgi ctrl
CN1C(=O)C2(OCC(COc3ccc(Cl)cc3)O2)c2ccccc21 (stereo not given)	-2	-8	3	0.9	71*	17
CCCCC(C(=O)NC1CCCC1)N(Cc1ccco1)C(=O)Cn1nnc(-c2ccc(F)cc2)n1 (stereo not given)	-2	-21	x	2.2*	x	7
Cc1c(C)[n+](=O)c(-c2ccc(F)cc2)c(C)n1[O-]	-1	-1	8	1.1	1	6
COc1ccccc1-c1noc(-c2ccccc2C(=O)Nc2ccccc2)n1	7	-22	4	1	-23	27
COc1cccc(/C=N/NC(=O)c2c(-c3ccccc3)noc2C)c1O	-8	16	x	2.2*	x	6
Cc1cc(Nc2ccc(F)cc2)n2nc(C)nc2n1	1	10	-3	1.6	-10	9
Cc1cc(C)c(OCC(=O)Nc2cccc([N+](=O)[O-])c2)c(C)c1	x	x	3	x	x	x
CCOC(=O)C1CCN(c2ncnc3c2oc2ccccc23)CC1	0	4	4	1.6	21	18
Cc1nc(Nc2nc3ccccc3o2)nc2c1CCC2	21	8	8	2.7*	9	-11
